Values after ≈ are worked out from the molar mass of the structure shown. Active and inactive are the calls of the source. The rule behind the calls is not given here.
Columns and labels:
[1] = target: T1, Melanin-concentrating hormone receptor 1 (Homo sapiens, UniProt Q99705); test: Displacement of [125I]-MCH(4 to 19) from human MCHR1 expressed in CHO cell membranes after 1 hr by liquid scintillation counting
In short: (§1)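 Membranes from CHO cells stably expressing human or rat MCHR1, prepared by homogenization and 100,000×g centrifugation, in 20 mM Tris-HCl pH 7.5 with 5 mM EDTA and protease inhibitors. Incubated with test compound and [125I]-MCH(4–19) for 1 h at room temperature. Filtered on PEI-treated GF/C filters and counted by scintillation. Nonspecific binding defined with cold MCH(1–19). IC50 from duplicate experiment.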

[2] = target: Melanin-concentrating hormone receptor 1 (Rattus norvegicus, UniProt P97639); test: Displacement of [125I]-MCH(4-19) from rat MCHR1 expressed in CHO cell membranes after 1 hr by liquid scintillation counting; in short: as §1
Melanin-concentrating hormone receptor 1 (Rattus norvegicus, UniProt P97639), sequence (P97639 whole entry): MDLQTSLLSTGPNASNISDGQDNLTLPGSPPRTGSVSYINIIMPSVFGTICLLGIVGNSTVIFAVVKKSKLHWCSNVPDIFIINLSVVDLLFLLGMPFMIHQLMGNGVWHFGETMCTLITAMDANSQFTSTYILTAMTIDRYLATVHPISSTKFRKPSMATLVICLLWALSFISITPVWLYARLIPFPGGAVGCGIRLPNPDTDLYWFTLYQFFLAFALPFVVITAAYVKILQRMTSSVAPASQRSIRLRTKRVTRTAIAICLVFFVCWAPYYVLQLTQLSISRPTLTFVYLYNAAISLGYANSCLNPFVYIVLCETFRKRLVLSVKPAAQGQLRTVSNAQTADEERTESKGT

Rattus norvegicus [3] = test: Antiobesity activity in DIO-F344/Jcl rat assessed as reduction in body weight at 1 mg/kg, po dosed for 2 weeks and measured every 2 or 3 days relative to vehicle control; assay type: functional; set-up: scale not given: the % may be the effect or the level left
In short: (§2)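 Male DIO-F344 rats (41 weeks old), on high-fat diet D12451 from 5 weeks of age, singly housed, given powder high-fat diet, habituated to oral dosing with tap water, grouped by day-0 food intake and body weight. Oral gavage once daily, suspended in 0.5% methylcellulose at 2 mL/kg, 1–3 h before dark onset, for 2 weeks (n = 5 or 6). Body weight taken before dosing, expressed as % of initial. Food intake every 2 or 3 days. Vehicle-treated and sibutramine-treated groups included.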

Rattus norvegicus [4] = test: Anorectic effect in DIO-F344/Jcl rat assessed as cumulative food intake at 1 mg/kg, po dosed for 2 weeks and measured every 2 or 3 days relative to vehicle control; assay type: functional; in short: as §2
CYP3A4 = CYP3A4 (Homo sapiens, UniProt P08684); test: Time dependent inhibition of CYP3A4 in human liver microsomes assessed as conversion of testosterone to 6beta-hydroxytestosterone by measuring remaining activity at 30 uM by UPLC analysis in presence of NADPH generating system; assay type: ADME; conditions: read-out: Activity
CYP3A4, sequence (P08684 whole entry): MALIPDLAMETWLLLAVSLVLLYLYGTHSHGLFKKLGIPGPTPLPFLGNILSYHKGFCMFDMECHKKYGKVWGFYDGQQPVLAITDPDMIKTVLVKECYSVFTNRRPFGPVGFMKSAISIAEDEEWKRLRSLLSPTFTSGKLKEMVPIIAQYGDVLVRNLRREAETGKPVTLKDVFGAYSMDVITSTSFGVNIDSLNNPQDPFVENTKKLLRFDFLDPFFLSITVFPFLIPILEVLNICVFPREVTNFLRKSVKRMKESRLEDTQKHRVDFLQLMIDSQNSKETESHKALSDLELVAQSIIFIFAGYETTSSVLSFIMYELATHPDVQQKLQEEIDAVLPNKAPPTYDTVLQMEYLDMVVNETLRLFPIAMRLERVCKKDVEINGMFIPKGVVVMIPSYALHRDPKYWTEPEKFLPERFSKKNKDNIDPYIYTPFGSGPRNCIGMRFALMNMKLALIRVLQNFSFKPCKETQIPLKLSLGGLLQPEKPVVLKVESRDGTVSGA
In short: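 Single-point assay: test compound at 30 µM preincubated with human liver microsomes at 37 °C in phosphate buffer pH 7.4 with an NADPH-generating system. Residual CYP3A4 activity then measured as testosterone 6β-hydroxylation by UPLC. Percent remaining = activity with preincubation (% of DMSO control) over activity without preincubation; n = 2.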

Rattus norvegicus [5] = test: Anorectic effect in DIO-F344/Jcl rat assessed as inhibition of food intake at 3 mg/kg, po administered 2 hrs before onset of dark period for 2 days; assay type: functional
In short: (§3)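 Male DIO-F344/Jcl rats, 45 weeks old, on high-fat diet from 5 weeks of age, singly housed on powdered high-fat diet and habituated to oral dosing with tap water. Grouped by day-0 food intake and body weight. Dosed orally once daily, suspended in 0.5% methylcellulose at 2 mL/kg, 2 h before dark onset, for 2 days; n = 6. Cumulative 2-day food intake is expressed relative to the vehicle group.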

[6] = Oral bioavailability in Sprague-Dawley rat plasma at 1 mg/kg administered through cassette dosing by LC/MS/MS analysis; assay type: ADME, organism-based
In short: (§4)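 Male SD rats (eight weeks old), fed, cassette-dosed iv at 0.1 mg/kg or orally at 1 mg/kg as a suspension in 0.5% methylcellulose; n = 3. Plasma obtained by centrifugation of blood, deproteinized with acetonitrile, and measured by LC/MS/MS. AUC covers 0–8 h. Bioavailability, total clearance and Vss are derived from the iv and po data.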

[7] = Tmax in Sprague-Dawley rat plasma at 1 mg/kg, po administered through cassette dosing by LC/MS/MS analysis; assay type: ADME, organism-based; in short: as §4
[8] = Cmax in Sprague-Dawley rat at 1 mg/kg, po administered through cassette dosing by LC/MS/MS analysis; assay type: ADME, organism-based; set-up: dose 1 mg/kg, route oral; conditions: in vivo; in short: as §4
Rattus norvegicus [9] = test: Anorectic effect in DIO-F344/Jcl rat assessed as inhibition of food intake at 10 mg/kg, po administered 2 hrs before onset of dark period for 2 days; assay type: functional; set-up: scale not given: the % may be the effect or the level left; in short: as §3
[10] = Total clearance in Sprague-Dawley rat plasma at 0.1 mg/kg, iv administered through cassette dosing by LC/MS/MS analysis; assay type: ADME, organism-based; in short: as §4
[11] = target: T1, Melanin-concentrating hormone receptor 1; test: Antagonist activity at human MCHR1 expressed in CHO cells assessed as change in MCH(4 to 19)-stimulated Ca2+ concentration by Ca2+ mobilization assay; assay type: functional, cell-based
In short: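 CHO dhfr− cells stably transfected with human MCHR1 (clone 4), seeded at 20000 cells/well and cultured about 24 h. Loaded with Fluo4 calcium dye for 30 min at 37 °C. Test compound in 10 mM HEPES pH 7.4 buffer with 0.1% BSA added, then MCH(4–19) at 2 nM final. Fluorescence read every 2 s; inhibition rate (%) taken relative to ligand-alone and DMSO-alone wells.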

[12] = AUC( 0 to 8 hrs) Sprague-Dawley rat plasma at 1 mg/kg, po administered through cassette dosing by LC/MS/MS analysis; assay type: ADME, organism-based; set-up: dose 1 mg/kg, time < 8 hr, route oral; in short: as §4
[13] = Solubility of compound at pH 6.8; assay type: physicochemical; conditions: buffer
[14] = Volume of distribution in steady state in Sprague-Dawley rat plasma at 0.1 mg/kg, iv administered through cassette dosing by LC/MS/MS analysis; assay type: ADME, organism-based; conditions: read-out: Vdss; in short: as §4

T1 sequence (Q99705 whole entry): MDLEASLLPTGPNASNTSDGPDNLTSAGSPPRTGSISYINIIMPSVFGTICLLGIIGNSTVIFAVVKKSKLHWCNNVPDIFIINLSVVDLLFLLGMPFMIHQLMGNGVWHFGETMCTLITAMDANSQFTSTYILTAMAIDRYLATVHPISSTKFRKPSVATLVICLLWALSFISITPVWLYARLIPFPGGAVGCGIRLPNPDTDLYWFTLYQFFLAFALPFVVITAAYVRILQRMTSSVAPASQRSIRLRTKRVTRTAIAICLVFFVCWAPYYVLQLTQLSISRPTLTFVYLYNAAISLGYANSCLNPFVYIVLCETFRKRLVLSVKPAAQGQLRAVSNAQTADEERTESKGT

Compound | IC50 [1] [nM] | IC50 [2] [nM] | other results
CCCc1nc2ccc(-n3ccc(OCc4ccc(F)cc4)cc3=O)cc2n1C | 34 | 39 | –
CCn1c(C2CC2)nc2ccc(-n3ccc(OCc4ccc(Cl)cc4)cc3=O)cc21 | 37 | 34 | –
Cn1c(C2CCCC2)nc2ccc(-n3ccc(OCc4ccc(F)cc4)cc3=O)cc21 | 600 | 460 | –
Cn1c(C2CC2)nc2ccc(-n3ccc(OCc4ccc(Cl)cn4)cc3=O)cc21 | 73 | 47 | –
Cc1c(C2CC2)nc2cnc(-n3ccc(OCc4ccc(Cl)cc4)cc3=O)cn12 | 44 | – | –
Cn1c(CC(C)(C)C)nc2ccc(-n3ccc(OCc4ccc(F)cc4)cc3=O)cc21 | > 1000 | > 1000 | –
Cc1c(C2CC2)nc2ncc(-n3ccc(OCc4ccc(Cl)cc4)cc3=O)cn12 | > 1000 | – | –
Cn1c(C2CC2)nc2ccc(-n3ccc(OCc4ccc(F)cc4)cc3=O)cc21 | 40 | 28 | –
CC(C)CC(N(C)C)C1(c2ccc(Cl)cc2)CCC1 (stereo unspecified) [SIBUTRAMINE] | – | – | Activity (Rattus norvegicus [3]): 3.1%; Activity (Rattus norvegicus [4]): 18.7%
Cn1c(C2CC2)nc2ccc(-n3ccc(OCc4cccc(Cl)c4)cc3=O)cc21 | 100 | 72 | –
Cn1c(C2CC2)nc2ccc(-n3ccc(OCc4cc(C(F)(F)F)cs4)cc3=O)cc21 | 34 | 17 | activity at 30 µM (CYP3A4): 87%
Cn1c(C2CC2)nc2ccc(-n3ccc(OCc4ccc(C(F)(F)F)s4)cc3=O)cc21 | 16 | 13 | Activity (Rattus norvegicus [5]): Active; bioavailability [6]: 57%; activity at 30 µM (CYP3A4): 97%; Tmax [7]: 2.7 h; Cmax [8]: 298 ng/mL; Activity (Rattus norvegicus [9]): 20.3%; clearance [10]: 4.75 mL/min/kg; IC50 [11]: 18 nM; AUC(0-t) at 8 h [12]: 2020 ng·h/mL; solubility [13]: 0.25 µg/mL (≈ 0.561 µM); Vd [14]: 0.979 L/kg
Cn1c(C2CC2)nc2ccc(-n3ccc(OCc4csc(C(F)(F)F)c4)cc3=O)cc21 | 41 | 29 | activity at 30 µM (CYP3A4): 96%
Cn1c(C2CC2)nc2ccc(-n3ccc(OCc4ccc(Cl)cc4)cc3=O)cc21 | 35 | 21 | –
CCCn1c(C2CC2)nc2ccc(-n3ccc(OCc4ccc(Cl)cc4)cc3=O)cc21 | 85 | 110 | –

Source: ChEMBL document CHEMBL3792381, “Amine-free melanin-concentrating hormone receptor 1 antagonists: Novel 1-(1H-benzimidazol-6-yl)pyridin-2(1H)-one derivatives and design to avoid CYP3A4 time-dependent inhibition” (Bioorg Med Chem, 2016)
